pIC50: −log10 of the molar value.
system: Plasmodium falciparum; assay: Antimalarial activity against chloroquine-resistant Plasmodium falciparum Dd2 after 72 hrs by SYBR green-based fluorescence assay; format: functional; details: Dd2, 72 h
Outline: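 Growth-inhibition assay of the chloroquine-resistant P. falciparum Dd2 strain over 72 h, read by SYBR Green fluorescence and run under a slightly modified published protocol. Artemisinin served as positive control.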

Row | SMILES | pIC50
1 | C=C1[C@H](OC(C)=O)[C@@H](OC(C)=O)[C@@H](OC(C)=O)C(C)(C)/C=C/[C@H](C)C(=O)[C@]2(OC(C)=O)[C@H]([C@@H](OC(C)=O)[C@@H](C)[C@H]2O)[C@H]1OC(=O)c1ccccc1 | < 5.30
2 | C=C1C[C@]2(O)C(=O)C(C)(C)C[C@H]2[C@@](C)(O)C(=O)[C@@]2(O)C[C@H](C)[C@H](OC(=O)c3ccccc3)[C@@H]2[C@H]1OC(=O)[C@H](C)C(C)C | 5.62
3 | C=C1[C@H](OC(=O)c2ccccc2)[C@@H](OC(C)=O)[C@@H](OC(C)=O)C(C)(C)/C=C/[C@H](C)C(=O)[C@@]2(OC(C)=O)C[C@H](C)[C@H](OC(C)=O)[C@@H]2[C@H]1OC(=O)c1ccccc1 | 6.92
4 | C=C1C[C@]2(O)C(=O)C(C)(C)C[C@H]2[C@@](C)(O)C(=O)[C@@]2(O)C[C@H](C)[C@H](OC(=O)c3ccccc3)[C@@H]2[C@H]1OC(=O)c1ccccc1 | < 5.30
5 | C=C1[C@H](OC(C)=O)[C@@H](OC(C)=O)[C@@H](OC(C)=O)C(C)(C)/C=C/[C@H](C)C(=O)[C@]2(O)[C@H]([C@@H](OC(C)=O)[C@@H](C)[C@H]2OC(C)=O)[C@H]1OC(=O)c1ccccc1 | < 5.30
6 | C=C1[C@H](OC(=O)c2ccccc2)[C@@H](O)[C@@H](OC(C)=O)C(C)(C)/C=C/[C@H](C)C(=O)[C@@]2(OC(C)=O)C[C@@](C)(OC(C)=O)[C@H](OC(C)=O)[C@@H]2[C@H]1OC(C)=O | < 5.00
7 | C=C1[C@H](OC(=O)c2ccccc2)[C@@H](OC(C)=O)[C@@H](OC(C)=O)C(C)(C)/C=C/[C@H](C)C(=O)[C@]2(OC(C)=O)[C@H]([C@@H](OC(C)=O)[C@](C)(O)[C@H]2O)[C@H]1OC(=O)c1ccccc1 | < 5.30
8 | C=C1C[C@]2(O)C(=O)C(C)(C)C[C@H]2[C@@](C)(O)C(=O)[C@@]2(O)C[C@H](C)[C@H](OC(=O)c3ccccc3)[C@@H]2[C@H]1OC(C)=O | < 5.30
9 | C=C1[C@H](OC(=O)c2ccccc2)[C@@H](O)[C@@H](OC(C)=O)C(C)(C)/C=C/[C@H](C)C(=O)[C@@]2(OC(C)=O)C[C@H](C)[C@H](OC(C)=O)[C@@H]2[C@H]1OC(C)=O | < 5.30
10 | C=C1[C@H](OC(C)=O)[C@@H](OC(C)=O)[C@@H](OC(C)=O)C(C)(C)/C=C/[C@H](C)C(=O)[C@@]2(OC(C)=O)C[C@@](C)(OC(C)=O)[C@H](OC(=O)c3ccccc3)[C@@H]2[C@H]1OC(C)=O | < 5.30
11 | C[C@@H]1CC[C@H]2[C@@H](C)C(=O)O[C@@H]3O[C@@]4(C)CC[C@@H]1[C@]32OO4 [ARTEMISININ] | 8.15
12 | C=C1[C@H](OC(C)=O)[C@@H](OC(C)=O)[C@@H](OC(C)=O)C(C)(C)/C=C/[C@H](C)C(=O)[C@]2(OC(C)=O)[C@H]([C@@H](OC(=O)c3ccccc3)[C@@H](C)[C@H]2O)[C@H]1OC(C)=O | < 5.30
